The text below walks through data of ChEMBL document CHEMBL1128333, “Derivatives of cis-2-amino-8-hydroxy-1-methyltetralin: mixed 5-HT1A-receptor agonists and dopamine D2-receptor antagonists” (J Med Chem, 1995).

The species entered for experiment [1] is Rattus norvegicus. The experiment is described as follows: 5-HT content of rat hippocampus reflecting 5-HT metabolism and turnover. The class given is functional. Also noted: concentration or dose not given beside the values. In outline: (§1)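 Male Sprague–Dawley rats (260–310 g) received compound sc in 0.9% NaCl; saline controls. Rats were decapitated 35–45 min post-injection, and hippocampus and striatum were dissected and frozen. Tissue was homogenized in 0.1 M perchloric acid with α-methyl-5-hydroxytryptophan as internal standard, centrifuged and filtered, then analysed by HPLC-EC at 0.85 V (mobile phase pH 2.69, 35 °C). Values are percent of control, mean ± SEM.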

The subject of experiment [2] is Rattus norvegicus. The experiment can be described thus: Forepaw treading (FPT) behavior was studied in rats after subcutaneous administration of 32 uM/Kg of compound; 0/5. The format is functional.
The test system of experiment [3] is Rattus norvegicus. The experiment is described as follows: Cage leaving response was studied in rats after subcutaneous administration of 32 uM/Kg of compound; 4/5. The format is functional.
Experiment [4] has as its system Rattus norvegicus. The experiment can be described thus: Flat body posture behavior was studied in rats after subcutaneous administration of 32 uM/Kg of compound; 0/5. The class given is functional.
For experiment [5], the species on record is Rattus norvegicus. The experiment is described as follows: 5-HIAA (5-Hydroxyindoleacetic acid) content of rat hippocampus reflecting 5-HT metabolism and turnover. The format is functional. Also noted: concentration or dose not given beside the values. In a few lines:
as §1

Experiment [6] is filed under the species Rattus norvegicus. The experiment can be described thus: DA (dopamine) content of rat striatum reflecting DA metabolism and turnover. The format is functional. In a few lines:
as §1

The species entered for experiment [7] is Rattus norvegicus. The experiment is described as follows: Ratio of turnover (DOPAC to DA) in rat brain striatum compared to control. The class given is functional. In outline: as §1
The species named for experiment [8] is Rattus norvegicus. The experiment is described as follows: Ratio of serotonin turnover (5HIAA to 5-HT) in rat brain hippocampus compared to control. The class given is functional. In a few lines: as §1
In experiment [9] the test system is Rattus norvegicus. The experiment can be described thus: Change in body temperature in rats after subcutaneous administration. The format is functional. In a few lines:
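Rectal temperature was taken with an electrical thermometer, probe inserted 3.5 cm, before and 30 min after sc injection in 0.9% NaCl. Values are the change from the preinjection reading, analysed by Tukey HSD versus saline-treated rats. Male Sprague–Dawley rats, 260–310 g.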

Experiment [10] is filed under the species Rattus norvegicus. The experiment is described as follows: HVA (Homovanillic acid)content of rat striatum reflecting DA metabolism and turnover. The format is functional. Also noted: concentration or dose not given beside the values.
Experiment [11] is filed under the species Rattus norvegicus. The experiment can be described thus: DOPAC (3,4-dihydroxyphenylacetic acid) content of rat striatum reflecting DA metabolism and turnover. The format is functional. On the set-up: concentration or dose not given beside the values. In a few lines: as §1
The target in experiment [12] is T1, 5-hydroxytryptamine receptor 1A (Rattus norvegicus, UniProt P19327).
T1 sequence (P19327 whole entry): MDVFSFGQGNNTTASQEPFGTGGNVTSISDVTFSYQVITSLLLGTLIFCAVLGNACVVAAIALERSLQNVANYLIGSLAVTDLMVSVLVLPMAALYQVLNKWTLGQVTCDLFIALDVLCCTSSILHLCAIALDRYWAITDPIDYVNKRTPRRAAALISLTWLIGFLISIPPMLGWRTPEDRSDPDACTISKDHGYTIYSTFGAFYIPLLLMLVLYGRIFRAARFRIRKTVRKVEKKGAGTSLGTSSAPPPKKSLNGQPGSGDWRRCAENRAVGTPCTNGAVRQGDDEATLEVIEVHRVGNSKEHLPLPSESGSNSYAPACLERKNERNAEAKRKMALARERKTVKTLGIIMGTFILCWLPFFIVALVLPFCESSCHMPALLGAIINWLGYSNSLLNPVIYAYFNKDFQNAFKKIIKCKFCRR
The experiment can be described thus: Binding affinity for 5-hydroxytryptamine 1A receptor in rat brain tissue using [3H]8-OH-DPAT as radioligand. The class given is tissue-based. In a few lines:
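Membranes from male Sprague–Dawley rat cortex plus hippocampus, homogenized in 50 mM Tris-HCl with 4.0 mM CaCl2 and 5.7 mM ascorbic acid, pH 7.5, and preincubated 10 min at 37 °C with 10 μM pargyline. Assay used 5 mg/mL tissue and 2 nM [3H]-8-OH-DPAT, 10 min at 37 °C. Nonspecific binding was defined with 10 μM 5-HT. Bound ligand was separated on GF/B filters and counted; data were fitted by nonlinear regression.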

The next experiment deals with D(2) dopamine receptor (Homo sapiens, UniProt P14416). The experiment can be described thus: In vitro binding affinity towards human Dopamine receptor D2A was determined in mouse fibroblast LtK cells using [3H]raclopride. The format is cell-based. In outline: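 Membranes from Ltk− mouse fibroblasts stably expressing human D2A receptors, at 80–100 pM receptor. Buffer was 50 mM Tris-HCl, 120 mM NaCl, 5 mM KCl, 1.5 mM CaCl2, 4 mM MgCl2, 1 mM EDTA, pH 7.4. Incubation with [3H]raclopride was 60 min at 22 °C, in duplicate, with 1 μM (+)-butaclamol for nonspecific binding. Bound ligand was separated on GF/B filters; data were fitted by nonlinear regression.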
Sequence of D(2) dopamine receptor (P14416 whole entry): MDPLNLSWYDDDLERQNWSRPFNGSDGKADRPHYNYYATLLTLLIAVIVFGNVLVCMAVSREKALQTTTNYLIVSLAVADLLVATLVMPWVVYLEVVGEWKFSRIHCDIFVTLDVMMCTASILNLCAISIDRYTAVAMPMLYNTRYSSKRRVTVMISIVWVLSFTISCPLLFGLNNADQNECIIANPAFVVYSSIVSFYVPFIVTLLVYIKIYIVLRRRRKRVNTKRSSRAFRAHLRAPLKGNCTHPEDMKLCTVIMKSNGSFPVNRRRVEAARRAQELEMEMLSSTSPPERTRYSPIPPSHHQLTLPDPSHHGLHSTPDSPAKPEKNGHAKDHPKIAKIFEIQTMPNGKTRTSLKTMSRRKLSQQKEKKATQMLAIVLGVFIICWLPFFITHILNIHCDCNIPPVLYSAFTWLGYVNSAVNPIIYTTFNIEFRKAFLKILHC

Regarding `CCCN(C(C)C)[C@H]1CCc2cccc(O)c2[C@H]1C`, the Control amounted to 97% in the experiment filed under Rattus norvegicus [1]; 79% in the experiment filed under Rattus norvegicus [5]; 110% in the experiment filed under Rattus norvegicus [6]; 100% in the experiment listed under Rattus norvegicus [10]; 86% in the experiment listed under Rattus norvegicus [11]. This molecule also registered an FPT in the experiment with Rattus norvegicus [2] of 0. This molecule also gave a Cage leaving in the experiment with Rattus norvegicus [3] of 4. Moreover, in the experiment on Rattus norvegicus [4], the FBP was determined as 0. The Ratio is given as 77 in the experiment filed under Rattus norvegicus [7] and 80 in the experiment listed under Rattus norvegicus [8]. For the same molecule, the “Change of body temperature” value in the experiment on Rattus norvegicus [9] was -0.1 °C.

As for `CCCN(CCC)[C@H]1CCc2cccc(C(=O)NC(C)C)c2[C@H]1C`, the Control in the experiment filed under Rattus norvegicus [1] came out at 104%; in the experiment filed under Rattus norvegicus [5] it was 97%; in the experiment listed under Rattus norvegicus [6] it was 82%; in the experiment listed under Rattus norvegicus [10], 76%; in the experiment filed under Rattus norvegicus [11], 59%. For the same molecule, in the experiment with Rattus norvegicus [2], the FPT is given as 0. The molecule also gave a Cage leaving in the experiment on Rattus norvegicus [3] of 4. The molecule also showed an FBP with Rattus norvegicus [4] of 0. The Ratio in the experiment listed under Rattus norvegicus [7] came out at 74; in the experiment filed under Rattus norvegicus [8], 92. Besides, the “Change of body temperature” value with Rattus norvegicus [9] amounted to 0 °C. Besides, the Ki (commonly a measure of affinity in units of concentration, obtained from inhibition or displacement) in experiment [12] was greater than 1000 nM.

Consider `CCCN(CCC)[C@@H]1CCc2cccc(C(=O)c3ccccc3)c2[C@@H]1C`, for which the Control in the experiment filed under Rattus norvegicus [1] is listed as 101%; in the experiment filed under Rattus norvegicus [5] it was 92%; in the experiment filed under Rattus norvegicus [6] it was 105%; in the experiment filed under Rattus norvegicus [10] it was 111%; in the experiment listed under Rattus norvegicus [11] it was 117%. This molecule showed an FPT in the experiment on Rattus norvegicus [2] of 0. The molecule also registered a Cage leaving with Rattus norvegicus [3] of 4. The same molecule displayed an FBP with Rattus norvegicus [4] of 0. Also, the results for the Ratio in the experiment listed under Rattus norvegicus [7] and in the experiment filed under Rattus norvegicus [8] were 110 and 89, respectively. The “Change of body temperature” value in the experiment with Rattus norvegicus [9] is 0.1 °C. In experiment [12], this molecule gave a Ki of 2.6 nM.

With `CCCN(CCC)[C@H]1CCc2cccc(C(=O)c3ccccc3)c2[C@H]1C`, the Control in the experiment listed under Rattus norvegicus [1] came out at 93%; in the experiment listed under Rattus norvegicus [5] it was 114%; in the experiment filed under Rattus norvegicus [6], 102%; in the experiment filed under Rattus norvegicus [10], 97%; in the experiment listed under Rattus norvegicus [11] it was 112%. In the experiment with Rattus norvegicus [2], this molecule registered an FPT of 0. The Cage leaving in the experiment with Rattus norvegicus [3] is given as 4. The molecule also returned an FBP with Rattus norvegicus [4] of 0. In addition, the results for the Ratio in the experiment filed under Rattus norvegicus [7] and in the experiment filed under Rattus norvegicus [8] were 109 and 123, respectively. In addition, the “Change of body temperature” value in the experiment on Rattus norvegicus [9] was determined as 0 °C.

Take `CCCN(C(C)C)[C@@H]1CCc2cccc(O)c2[C@@H]1C`: the Control in the experiment filed under Rattus norvegicus [1] is given as 96%; in the experiment listed under Rattus norvegicus [5], 93%; in the experiment filed under Rattus norvegicus [6], 74%; in the experiment listed under Rattus norvegicus [10], 225%; in the experiment listed under Rattus norvegicus [11], 116%. This molecule also came in with an FPT in the experiment on Rattus norvegicus [2] of 0. For the same molecule, in the experiment on Rattus norvegicus [3], the Cage leaving is on record as 4. The same molecule came in with an FBP with Rattus norvegicus [4] of 0. In addition, the Ratio in the experiment filed under Rattus norvegicus [7] was found to be 155; in the experiment listed under Rattus norvegicus [8], 97. Also, the Ki on D(2) dopamine receptor came to 614 nM; in [12], 81 nM. For the same molecule, in the experiment on Rattus norvegicus [9], the “Change of body temperature” value is -0.3 °C.

Consider `CCCN(CCC)[C@@H]1CCc2cccc(OS(=O)(=O)C(F)(F)F)c2[C@@H]1C`, for which the Control is on record as 105% in the experiment filed under Rattus norvegicus [1]; 87% in the experiment listed under Rattus norvegicus [5]; 108% in the experiment listed under Rattus norvegicus [6]; 102% in the experiment listed under Rattus norvegicus [10]; 105% in the experiment filed under Rattus norvegicus [11]. The FPT in the experiment on Rattus norvegicus [2] is recorded as 0. Moreover, the Cage leaving in the experiment on Rattus norvegicus [3] was determined as 4. Further, in the experiment with Rattus norvegicus [4], the FBP was 0. Further, the results for the Ratio in the experiment listed under Rattus norvegicus [7] and in the experiment listed under Rattus norvegicus [8] were 97 and 82, respectively. In addition, the inhibition constant Ki came out at 124 nM on D(2) dopamine receptor and 6.7 nM in experiment [12]. Besides, the “Change of body temperature” value in the experiment on Rattus norvegicus [9] was determined as 0 °C.
